Reference: ChEMBL document CHEMBL3112497, “Functionally Optimized Neuritogenic Farinosone C Analogs: SAR-Study and Investigations on Their Mode of Action” (ACS Med Chem Lett, 2014)
Blank lines part the entries; values can stand above or below the compound they belong to. Activity calls are given as the source filed them. No cut-off for these calls is given here.

Key:
PC-12 [1] = test: Neuritogenic activity in rat PC12 cells assessed as induction of neuronal differentiation at 1 uM after 2 days by Giemsa staining-based phase contrast microscopic analysis; assay type: functional, cell-based
How it was run: (§1)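 PC12 neurite outgrowth assay (modified procedure) with 2-day incubation; compounds at 50, 20, 10, 5 or 1 μM. Positive control NGF 20 ng mL-1, solvent control DMSO 0.1%. Mean ± SEM, n = 3; unpaired t test, 95% confidence interval.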

U-937 [2] = test: Inhibition of anandamide membrane transporter in human U937 cells assessed as inhibition of [3H]-AEA uptake at 10 uM preincubated for 10 to 30 mins followed by [3H]-AEA addition measured after 5 mins by liquid scintillation counting analysis relative to control; assay type: cell-based
[3] = Inhibition of anandamide membrane transporter in human U937 cells assessed as inhibition of [3H]-AEA uptake preincubated for 10 to 30 mins followed by [3H]-AEA addition measured after 5 mins by liquid scintillation counting analysis; assay type: cell-based; conditions: u-937
How it was run: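 [3H]AEA transport in human U937 leukemic monocyte lymphoma cells; EC50 and maximal inhibition taken from concentration-dependent curves, n = 3–5.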

[4] = Cytotoxicity against rat PC12 cells at 1 uM; assay type: cell-based; conditions: pc-12, 1 µM
[5] = Cytotoxicity against rat PC12 cells at 10 uM; assay type: cell-based; conditions: pc-12, 10 µM
PC-12 [6] = test: Neuritogenic activity in rat PC12 cells assessed as induction of neuronal differentiation at 50 uM after 2 days by Giemsa staining-based phase contrast microscopic analysis; assay type: functional, cell-based; how it was run: as §1
[7] = target: T1, Fatty-acid amide hydrolase 1 (Homo sapiens) (UniProt O00519); test: Inhibition of FAAH (unknown origin) at 1 uM
T1 sequence (whole entry): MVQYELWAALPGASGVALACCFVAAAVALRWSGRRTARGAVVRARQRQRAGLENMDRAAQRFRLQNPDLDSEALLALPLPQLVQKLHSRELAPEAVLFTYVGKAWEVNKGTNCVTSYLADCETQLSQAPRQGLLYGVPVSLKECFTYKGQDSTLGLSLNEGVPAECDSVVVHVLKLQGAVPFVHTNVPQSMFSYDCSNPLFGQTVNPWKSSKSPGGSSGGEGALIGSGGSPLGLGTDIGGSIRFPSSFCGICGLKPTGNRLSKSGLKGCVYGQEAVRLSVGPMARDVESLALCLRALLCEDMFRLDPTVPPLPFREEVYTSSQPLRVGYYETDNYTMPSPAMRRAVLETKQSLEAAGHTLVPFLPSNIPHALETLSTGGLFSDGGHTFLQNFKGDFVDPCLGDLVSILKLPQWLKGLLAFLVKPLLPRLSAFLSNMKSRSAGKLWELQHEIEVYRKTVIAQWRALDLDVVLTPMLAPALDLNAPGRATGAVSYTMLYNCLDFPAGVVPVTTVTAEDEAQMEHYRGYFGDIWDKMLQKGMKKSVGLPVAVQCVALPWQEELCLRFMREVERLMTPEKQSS
How it was run: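 FAAH activity measured with compounds at 1 μM.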

PC-12 [8] = test: Neuritogenic activity in rat PC12 cells at 100 nM; assay type: functional, cell-based
PC-12 [9] = test: Neuritogenic activity in rat PC12 cells assessed as induction of neuronal differentiation at 20 uM after 2 days by Giemsa staining-based phase contrast microscopic analysis; assay type: functional, cell-based; how it was run: as §1
PC-12 [10] = test: Neuritogenic activity in rat PC12 cells assessed as induction of neuronal differentiation at 10 uM after 2 days by Giemsa staining-based phase contrast microscopic analysis; assay type: functional, cell-based; how it was run: as §1
Cannabinoid receptor 1 = Cannabinoid receptor 1 (Homo sapiens, UniProt P21554); test: Displacement of [3H]-CP55940 from human CB1 receptor expressed in CHO cell membranes after 90 mins by scintillation counting analysis
Sequence of Cannabinoid receptor 1 (P21554 whole entry): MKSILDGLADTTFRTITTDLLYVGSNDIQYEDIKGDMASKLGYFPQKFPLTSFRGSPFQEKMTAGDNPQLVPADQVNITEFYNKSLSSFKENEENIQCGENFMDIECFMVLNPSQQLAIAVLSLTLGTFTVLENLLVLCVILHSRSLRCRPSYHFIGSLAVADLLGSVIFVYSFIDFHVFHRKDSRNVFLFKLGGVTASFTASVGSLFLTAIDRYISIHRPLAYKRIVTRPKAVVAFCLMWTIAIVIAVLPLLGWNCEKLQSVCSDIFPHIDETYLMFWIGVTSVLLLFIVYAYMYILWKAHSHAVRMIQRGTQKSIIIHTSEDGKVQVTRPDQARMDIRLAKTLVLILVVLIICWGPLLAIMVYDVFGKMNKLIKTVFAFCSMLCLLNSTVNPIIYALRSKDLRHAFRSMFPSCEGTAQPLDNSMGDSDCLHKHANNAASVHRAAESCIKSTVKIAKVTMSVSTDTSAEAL
How it was run: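 Membranes from CHO cells stably transfected with human CB1 incubated 90 min at 30 °C with varying compound concentrations and 0.5 nM [3H]-CP55940; WIN55,212-2 as positive control. Mean ± SD, n = 2–3.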

U-937 [11] = test: Potency index, ratio of UCM707 EC50 to compound EC50 for anandamide membrane transporter in human U937 cells; assay type: cell-based
PC-12 [12] = test: Neuritogenic activity in rat PC12 cells in presence of CB1 antagonist rimonabant/AM251; assay type: functional, cell-based
How it was run: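 PC12 cells co-treated with the CB1 antagonists rimonabant (1 μM and 100 nM) or AM251 (3 μM and 100 nM) alongside the differentiation-inducing compound, in the neurite outgrowth assay.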

[13] = Cytotoxicity against rat PC12 cells at 50 uM; assay type: cell-based; conditions: pc-12, 50 µM
PC-12 [14] = test: Neuritogenic activity in rat PC12 cells assessed as induction of neuronal differentiation at 5 uM after 2 days by Giemsa staining-based phase contrast microscopic analysis; assay type: functional, cell-based; how it was run: as §1

EC50 [3]: 966 nM
Structure (SMILES): CC/C=C\C/C=C\C/C=C\CCCCCCCCN[C@H](CO)Cc1ccc(O)cc1
Activity (PC-12 [1]): inactive | Imax (U-937 [2]): 60% | Activity [4]: Non-toxic | Activity [5]: Toxic

Structure (SMILES): CCC(=O)N[C@@H](CO)Cc1ccc(O)cc1
Activity (PC-12 [6]): inactive

inhibition [7]: Active
Structure (SMILES): O=C(CCC(=O)N[C@@H](CO)Cc1ccc(O)cc1)N[C@H](CO)Cc1ccc(O)cc1
inhibition (U-937 [2]): 20% | Activity (PC-12 [6]): Active

inhibition [7]: Active
Structure (SMILES): CCC(=O)N[C@@H](Cc1ccc(O)cc1)C(=O)O
inhibition (U-937 [2]): 20% | Activity (PC-12 [6]): Active

Structure (SMILES): CCC(=O)N[C@H](CO)Cc1ccccc1
Activity (PC-12 [6]): inactive

Structure (SMILES): CCCCC/C=C\C/C=C\C/C=C\C/C=C\CCCC(=O)NCCc1ccoc1
Imax (U-937 [2]): 80% | EC50 [3]: 1800 nM

Structure (SMILES): CCCCC/C=C\C/C=C\C/C=C\C/C=C\CCC(C)C(=O)NCCF (configuration not stated)
Activity (PC-12 [8]): inactive

Structure (SMILES): CC(/C=C/C(=O)NC(CO)Cc1ccc(O)cc1)=C\C(C)CC(=O)O (configuration not stated)
Activity (PC-12 [9]): Active

EC50 [3]: 975 nM
Structure (SMILES): CCCCC/C=C\C/C=C\CCCCCCCCN[C@H](CO)Cc1ccc(O)cc1
Activity (PC-12 [1]): inactive | Imax (U-937 [2]): 51% | Activity [4]: Non-toxic | Activity [5]: Toxic

Structure (SMILES): CC(C)(C)C(=O)N[C@H](CO)Cc1ccc(O)cc1
Activity (PC-12 [6]): inactive

Structure (SMILES): CCCN[C@H](CO)Cc1ccc(O)cc1
Activity (PC-12 [6]): inactive

inhibition [7]: Active
Structure (SMILES): CCC(=O)N[C@H](COC)Cc1ccc(OC)cc1
inhibition (U-937 [2]): 20% | Activity (PC-12 [6]): inactive

inhibition [7]: Active
Structure (SMILES): O=C(CCCCCCCO)N[C@H](CO)Cc1ccc(O)cc1
inhibition (U-937 [2]): 20% | Activity (PC-12 [6]): Active | Activity (PC-12 [10]): Active

EC50 [3]: 228 nM | Ki (Cannabinoid receptor 1): 810 nM
Structure (SMILES): CCCCC/C=C\C/C=C\CCCCCCCC(=O)N[C@H](CO)Cc1ccc(O)cc1
Imax (U-937 [2]): 52% | Activity (PC-12 [10]): Active | Ratio EC50 (U-937 [11]): 10 | Activity (PC-12 [12]): Active

Structure (SMILES): CCC(=O)NCCc1ccc(O)cc1
Activity [13]: Toxic | Activity (PC-12 [6]): inactive

Structure (SMILES): CC(C)C(=O)N[C@H](CO)Cc1ccc(O)cc1
Activity (PC-12 [6]): inactive

Ki (Cannabinoid receptor 1): 530 nM
Structure (SMILES): OCCCCCCCCCCCCCCCN[C@H](CO)Cc1ccc(O)cc1
Activity (PC-12 [1]): inactive | Activity [4]: Non-toxic | Activity [5]: Toxic

Structure (SMILES): CCC(=O)N[C@H](COC)Cc1ccc(O)cc1
Activity (PC-12 [6]): inactive

Structure (SMILES): CCCCCCCCC(=O)N[C@H](CO)Cc1ccc(O)cc1
Activity (PC-12 [6]): inactive

Structure (SMILES): CCCCCCCCCCCCCCCCN[C@H](CO)Cc1ccc(O)cc1
Activity (PC-12 [1]): inactive | Activity [4]: Non-toxic | Activity [5]: Toxic

Structure (SMILES): CCC(=O)N[C@H](CO)Cc1ccc(OC)cc1
Activity (PC-12 [6]): inactive

Structure (SMILES): CCC(=O)NCCc1ccc(O)c(O)c1
Activity (PC-12 [14]): inactive | Activity [13]: Toxic

Structure (SMILES): O=C(CCCc1cn(C23CC4CC(CC(C4)C2)C3)nn1)N[C@H](CO)Cc1ccc(O)cc1
Activity (PC-12 [6]): inactive

Structure (SMILES): CCC(=O)N[C@H](CO)Cc1ccc(OC(=O)CC)cc1
Activity (PC-12 [6]): inactive

EC50 [3]: 757 nM
Structure (SMILES): O=C(CCCCCCCCCCCCCCO)N[C@H](CO)Cc1ccc(O)cc1
Imax (U-937 [2]): 73% | Activity (PC-12 [10]): inactive

Structure (SMILES): CCC(=O)N[C@H](CO)Cc1ccc(O)cc1
Activity (PC-12 [6]): Active

Structure (SMILES): CCC(=O)N[C@H](COC(=O)CC)Cc1ccc(O)cc1
Activity (PC-12 [6]): inactive

inhibition [7]: Active
Structure (SMILES): O=C(N[C@H](CO)Cc1ccc(O)cc1)c1ccccc1
inhibition (U-937 [2]): 20% | Activity [13]: Non-toxic
